M5 ag – CHRM5 agonism in calcium assay; activation, % at 3 µM; AID 624037; P08912; CHO-K1 hM5 cells, Fluo-8 calcium fluorescence; 0% DMSO wells, 100% maximal acetylcholine response; actives 0.19% (n = 360,000);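 active means activation above the run's mean over test compounds plus 3 SD, cut at about 23% in these data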;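 further: signal is peak over basal fluorescence ratio across the kinetic read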
Target sequence (P08912 whole entry, looked up): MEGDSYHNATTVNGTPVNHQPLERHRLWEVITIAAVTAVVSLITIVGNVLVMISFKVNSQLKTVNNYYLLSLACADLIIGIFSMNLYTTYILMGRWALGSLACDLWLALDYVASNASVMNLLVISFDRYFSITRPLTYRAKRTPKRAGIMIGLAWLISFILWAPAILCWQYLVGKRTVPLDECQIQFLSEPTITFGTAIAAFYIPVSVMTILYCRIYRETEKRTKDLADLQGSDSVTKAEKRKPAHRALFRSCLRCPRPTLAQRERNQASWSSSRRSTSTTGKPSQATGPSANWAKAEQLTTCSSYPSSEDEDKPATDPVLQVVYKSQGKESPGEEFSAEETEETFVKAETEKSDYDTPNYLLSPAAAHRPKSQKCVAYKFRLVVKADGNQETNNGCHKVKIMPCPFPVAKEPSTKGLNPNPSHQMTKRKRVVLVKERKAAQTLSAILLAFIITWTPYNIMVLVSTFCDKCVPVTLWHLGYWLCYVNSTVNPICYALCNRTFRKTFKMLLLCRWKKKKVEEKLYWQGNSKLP
M4 antag – blocks acetylcholine activation of human M4 receptor. CHO-hM4 cells, ACh EC80, Fluo-8 calcium fluorescence. actives 0.73% (n = 360,000). AID 624125. P08173. inhibition, % at 3 µM;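 active means inhibition above its plate's cutoff, the mean inhibition of sample wells plus 3 SD, cut at about 27% in these data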;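 further: 0% = acetylcholine EC80 with DMSO and 100% = DMSO without agonist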
M5 antag – antagonists of human muscarinic M5 receptor (CHRM5); actives 0.59% (n = 360,000); inhibition, % at 3 µM; CHO-hM5 cells, Fluo-8 calcium fluorescence, ACh EC80;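 active means inhibition above a per-plate cutoff, the mean of that plate's test compounds plus 3 SD, cut at about 27% in these data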;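 further: 0% = acetylcholine EC80 with DMSO and 100% = DMSO without agonist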
CHRM5 PAM – potentiates acetylcholine response at human M5 receptor. P08912. AID 624038. activation, % at 3 µM. actives 0.3% (n = 360,000). CHO-K1 hM5, Fluo-8 calcium, ACh EC20 PAM; 0% = ACh EC20, 100% = ACh EC100;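 active means activation above the run cutoff, the mean activation of all test compounds plus 3 SD, cut at about 18% in these data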
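system = human M5 receptor in CHO-K1 cells | compound = one concentration, 3 µM final (nominal) | schedule = Post-acetylcholine fluorescence recording 140 s | signal = Fluo-8 calcium dye fluorescence, kinetic read | benchmarks = low control EC20 acetylcholine (0%), high control EC100 acetylcholine (100%) | repeats = singlicate, one well per test compound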
CHRM4 agonist – CHRM4 agonism in calcium assay; P08173; CHO-K1 hM4/Gqi5, Fluo-8 calcium fluorescence; vehicle 0%, full acetylcholine response 100%; activation, % at 3 µM; actives 0.14% (n = 360,000);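 active means activation above the run mean over all test wells plus 3 SD, cut at about 32% in these data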;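 further: peak over basal fluorescence ratio per well then scaled between controls; 0% = DMSO wells and 100% = acetylcholine at EC100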
M4 PAM – CHRM4 positive allosteric modulation; P08173; CHO-K1 hM4/Gqi5, Fluo-8 calcium fluorescence, ACh EC20; 0% = ACh EC20, 100% = maximal ACh; activation, % at 3 µM; actives 0.4% (n = 360,000); AID 624126;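 active means activation above its plate's cutoff, the mean activation of sample wells plus 3 SD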
* = called active by the depositor. Rows were chosen to be rich in hits. Some 1.8% of all compounds tested hit in one or more screens of this group.

SMILES | M5 ag | M4 antag | M5 antag | CHRM5 PAM | CHRM4 agonist | M4 PAM
C/C(=N\NC(N)=S)c1ccc(Cl)s1 | 0.7 | 6.0 | 7.4 | 1.3 | 0.5 | -0.6
OCC1OC(n2cnc3c(NCc4ccco4)ncnc32)C(O)C1O (stereo not drawn) | -0.2 | -4.2 | 4.5 | 1.8 | 0.1 | -0.9
CCCC(=O)Nc1c(-c2cccc(C)c2)c(=O)c2ccccc2n1C | -3.6 | -3.5 | -0.6 | 6.6 | 0.4 | 6.0
Cn1cc(Cl)c(/C=C(\C#N)S(=O)(=O)c2ccccc2)n1 | 9.3 | -1.3 | -1.3 | 6.8 | -0.4 | -17.1
O=C(C1CCN(c2nnc(-n3cccc3)s2)CC1)N1CCN(Cc2ccc3c(c2)OCO3)CC1 | 3.0 | -2.0 | 3.0 | -4.1 | 6.0 | -1.2
CSc1nnc(N(CCC#N)CCC#N)s1 | -3.9 | -13.2 | -4.2 | 39.8* | 0.3 | 1.4
CCN(CC)CCNC(=O)c1ccc(NC(=O)c2cccc(S(=O)(=O)N(C)C3CCCCC3)c2)cc1 | -9.8 | 98.2* | 97.9* | -40.3 | 0.6 | -15.6
O=C(NCCCN1CCOCC1)c1ccc(Sc2cccc(Cl)c2)c([N+](=O)[O-])c1 | -5.9 | 46.6* | 6.1 | -15.4 | 3.2 | -16.3
COc1ccccc1NC(=O)C(C)N1C(=O)c2ccccc2C1=O (stereo not drawn) | 2.4 | -7.4 | -5.0 | 13.0 | 2.0 | 1.7
C=CCN(C(=O)CN1CCCCC1)c1nc(-c2ccccc2)cs1 | -7.9 | 6.4 | 11.6 | -3.6 | -0.3 | -11.0
COc1ccc(NS(=O)(=O)c2cccc(NC(=O)COc3ccccc3[N+](=O)[O-])c2)cc1 | 6.9 | 8.1 | 18.5 | -33.0 | 17.5 | -9.3
O=C(Nc1ccccc1C(=O)O)c1ccc(Br)o1 | 1.9 | -6.7 | -6.2 | -1.9 | -0.8 | -5.4
CCN(C(=O)COC(=O)Cc1c[nH]c2ccccc12)C1CCS(=O)(=O)C1 (stereo not drawn) | -3.3 | -19.0 | -15.3 | 15.1 | 1.4 | 19.1*
CCN(CC(=O)Nc1ccc2c(c1)OCCO2)C(=O)/C=C/c1ccc(OC)cc1OC | -3.4 | -3.2 | 17.0 | -7.6 | 4.8 | 0.2
CCOC(=O)CCc1nn(C)c(=O)c2ccccc12 | -2.8 | -0.3 | 66.6* | -13.8 | 3.2 | 7.7
Cc1ccccc1S(=O)(=O)N1C[C@H]2[C@H]3C(=O)N(c4ccccc4)C(=O)[C@H]3CC(=O)[C@H]2[C@@H]1c1ccc(Cl)cc1 | 3.4 | -14.6 | -8.1 | 8.9 | 1.9 | 6.1
N#C/C(=C\c1ccccc1)C(=O)NNS(=O)(=O)c1ccc(Br)cc1 | 2.4 | -0.8 | 4.3 | 18.9* | 0.8 | 6.7
CC[n+]1ccccc1/C=C/c1ccc(N(C)C)cc1 | -4.2 | 2.1 | -2.2 | 0.5 | 1.4 | 0.8
Nc1nc2ccc(Cl)cc2cc1C(=O)NCCc1ccc(Cl)cc1Cl | 2.0 | -4.2 | 12.7 | -6.3 | 4.2 | 5.0
CC(C)CC(OC(=O)c1ccc(Cl)nc1)C(=O)NC1CCCC1 (stereo not drawn) | -4.6 | -16.5 | 9.3 | -1.0 | 1.0 | 4.2
Cc1nn(-c2ccccc2)c(C)c1NC(=O)COC(=O)c1cc(Br)ccc1O | 4.5 | 30.7* | 21.6 | -23.7 | 20.3 | -3.0
CCCN1C(=O)/C(=C/c2ccc(OCC(=O)OCC)cc2)NC1=S | 7.3 | -2.0 | 11.5 | -7.6 | 17.1 | -9.5
Cc1nnc(SCC(=O)NC2CCCc3c2cnn3-c2ccccc2F)o1 (stereo not drawn) | -4.5 | 1.7 | 0.4 | -3.2 | 1.6 | -7.0
CC[C@@H](C)[C@H](NC(=O)OC(C)(C)C)c1nnc(S(=O)(=O)Cc2cc(C)ccc2C)o1 | -2.9 | 47.8* | 7.5 | -1.9 | 2.2 | -14.8
CN(C)S(=O)(=O)c1cccc(NC(=O)c2ccc3c(c2)OCCO3)c1 | 0.7 | -4.7 | 0.6 | -11.5 | 10.4 | -5.0
SMILES | M5 ag | M4 antag | M5 antag | CHRM5 PAM | CHRM4 agonist | M4 PAM
CCOc1ccc(CCNC(=O)CCNC(=O)c2ccco2)cc1OCC | -4.5 | -8.4 | 7.1 | 4.0 | 1.4 | 19.0*
CC(=O)NS(=O)(=O)c1ccc(NC(=O)c2cc(-c3cccs3)nc3ccccc23)cc1 | 0.6 | 0.2 | 13.9 | 0.0 | 1.9 | 21.9*
O=c1c(Cl)c(Cl)cnn1Cc1nnc(-c2ccccc2Br)o1 | 80.3* | 98.9* | 100.5* | -21.1 | 119.6* | -24.5
CC(=O)Nc1sc2c(c1C(c1ccccc1Cl)N1CCN(CCO)CC1)CCCC2 (stereo not drawn) | -5.4 | 10.7 | 64.9* | -25.0 | 5.5 | -15.3
O=C(N/N=C\c1ccc(Sc2ccccn2)o1)c1cccc(Br)c1 | -0.5 | -7.9 | -0.9 | -7.2 | 6.3 | 7.1
CCCCn1nc(C(=O)Nc2ccccc2N2CCCC2)c2ccccc2c1=O | 2.8 | -19.7 | 6.2 | -1.6 | 2.0 | 4.5
Cc1ccc(CNC(=O)C(NS(=O)(=O)c2cccc3nsnc23)C(C)C)cc1 (stereo not drawn) | -3.8 | 0.4 | 30.1* | -7.5 | 1.8 | -5.2
OC(CCN1CCCC1)(c1ccccc1)C1CCCCC1 (stereo not drawn) | -1.9 | 98.6* | 98.8* | -19.5 | 1.3 | -16.7
O=C(CN1CCOCCOCCOCC1)Nc1ccccc1 | 1.8 | 2.0 | 10.8 | -4.5 | 2.0 | 5.4
CC(C)(C)n1nnnc1C(c1ccccc1)N1CCN(c2ncccn2)CC1 (stereo not drawn) | 1.0 | -1.5 | -7.1 | 2.3 | 0.5 | 1.9
Cc1nc(N)sc1-c1csc(Nc2ccccn2)n1 | -0.4 | 28.0* | 0.5 | 2.4 | 0.4 | 1.0
O=C1CC2(CCCC2)C(=O)N1CN1CCN(S(=O)(=O)c2ccc(Cl)c(Cl)c2)CC1 | -5.0 | 0.2 | 10.3 | -8.1 | 1.7 | -0.8
N#CCc1ccc(Oc2ncccn2)cc1 | -1.9 | 5.1 | 1.9 | -0.8 | 0.2 | -5.2
COc1ccc2c(CN(C)Cc3ccccc3)cc(=O)oc2c1 | -0.3 | -6.9 | -1.3 | -0.1 | 0.5 | -2.3
COC(=O)[C@]12CCCCC=C1N(CCc1ccc(OC)c(OC)c1)C(=O)[C@H](CC(=O)N1CCC(c3ccccc3)CC1)C2 | 1.4 | -1.5 | 27.8* | -18.0 | 25.5 | -8.5
COc1ccccc1NC(=O)Cn1nnc(-c2ccccc2NS(=O)(=O)c2ccccc2)n1 | 0.4 | 7.4 | 34.0* | -17.3 | 15.3 | -30.3
Cn1nc(C(=O)Nc2cccc(C(=O)NC3CC3)c2)c2ccccc2c1=O | 3.8 | -3.4 | -10.4 | 8.0 | 3.1 | -0.6
Cc1ccc(-c2csc(Nc3ccccn3)n2)cc1 | 9.9 | -14.2 | -3.8 | 14.1 | -1.3 | 13.6*
CCOC(=O)/C=c1\s/c(=C(\C#N)C(N)=O)n(-c2ccccc2)c1=O | 4.1 | -6.7 | -3.0 | 7.4 | 2.7 | 0.1
COC(=O)c1ccc(NC(=O)Nc2ccc(F)cc2)cc1 | 6.4 | 13.2 | 21.2 | -16.6 | 14.1 | -9.5
COc1ccc(-n2c(CSc3nc(C)cc(C)n3)nnc2SCC(=O)Nc2nccs2)cc1 | 0.9 | -3.0 | 4.8 | -8.6 | 0.3 | 0.2

High-throughput results as filed in PubChem.
